Screening results deposited in PubChem by The Scripps Research Institute Molecular Screening Center.
Shown are actives, neighbours in structure and some others; about 1.9% of the full set was active somewhere.
UHRF1 binding: blocks human UHRF1 binding to methylated DNA; inhibition, % at 4.4 µM; 370,000 tested, 0.75% active; Q96T88; AID 687016; UHRF1 binding to methylated oligo, TR-FRET; in the data active = inhibition above about 21%;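 also: UHRF1 SRA domain binding a hemimethylated CpG hairpin DNA probe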
LEDGF integ inh: blocks HIV-1 LEDGF/p75-dependent DNA integration; TR-FRET IN-LEDGF/p75 DNA integration, Eu/Cy5; inhibition, % at 3.7 µM; 370,000 tested, 0.64% active;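 active = inhibition above the screen-wide mean plus 3 SD, cut at about 13% in these data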;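 also: signal is the Cy5 over europium emission ratio at 671 and 618 nm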
Rin1 Abl inh: blocks binding of human Rin1 to Abl. P00519+Q13671. TR-FRET Rin1/Abl binding, biochemical. inhibition, % at 7.35 µM. 360,000 tested, 0.4% active; in the data active = inhibition above about 5%, passing the limit was not always enough
MBD2 DNA inh: inhibitors of human MBD2 binding to methylated oligonucleotide; inhibition, % at 4.4 µM; 370,000 tested, 0.31% active; AID 686964; TR-FRET; Q9UBB5; in the data active = inhibition above about 13%
TDP2 inh: TDP2 (human) inhibition, absorbance primary screen; O95551; inhibition, % at 12.8 µM; 370,000 tested, 0.34% active; recombinant TDP2, T5PNP hydrolysis, p-nitrophenol absorbance 415 nm;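 active = inhibition above the mean of all tested compounds plus 3 SD, set per campaign, cut at about 25% in these data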
Target sequence (O95551 whole entry, looked up): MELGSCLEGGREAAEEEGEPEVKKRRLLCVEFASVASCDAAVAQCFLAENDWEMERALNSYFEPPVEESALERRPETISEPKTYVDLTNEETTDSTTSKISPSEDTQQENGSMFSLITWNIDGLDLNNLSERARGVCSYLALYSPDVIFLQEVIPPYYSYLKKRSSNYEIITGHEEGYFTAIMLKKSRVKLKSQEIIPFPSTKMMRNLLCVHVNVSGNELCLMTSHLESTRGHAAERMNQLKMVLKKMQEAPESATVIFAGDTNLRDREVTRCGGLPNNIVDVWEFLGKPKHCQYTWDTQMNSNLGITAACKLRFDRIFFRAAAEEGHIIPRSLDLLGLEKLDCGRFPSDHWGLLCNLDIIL
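Material: recombinant human TDP2; quantity: TDP2 enzyme at 120 nM final; medium: Tris-HCl pH 7.5 with MgCl2; compound: single concentration, 12.8 µM nominal, with 1% DMSO; incubation: 2 h enzyme incubation at 37 °C; signal: epi absorbance; measure: percent inhibition; benchmarks: high control without enzyme, low control DMSO plus TDP2; repeats: singlicate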
A number is an active result.

For C[C@@]12C(=O)N(CC3CC3)CC(=O)N1[C@H](C1CC1)[C@@H]1C(=O)N(c3ccccc3)C(=O)[C@@H]12 the results were UHRF1 binding 39.3, LEDGF integ inh inactive, Rin1 Abl inh inactive, MBD2 DNA inh inactive and TDP2 inh inactive.
`COc1ccccc1NC(=O)CSCc1cc(=O)n2ccsc2n1` gave UHRF1 binding inactive, LEDGF integ inh inactive, Rin1 Abl inh inactive, MBD2 DNA inh inactive and TDP2 inh inactive.
Screening Cc1cc(N2CCN(CC(C)(C)O)C[C@@H]2C)ccc1N1CCN(CC(C)(C)O)[C@H](C)C1 returned UHRF1 binding inactive, LEDGF integ inh inactive, MBD2 DNA inh inactive and TDP2 inh inactive.
`CC(C)c1ccc(S(=O)(=O)N2CCN(CCC(=O)Nc3ccc(N(C)C)cc3)CC2)cc1` gave UHRF1 binding 23.0, LEDGF integ inh inactive, Rin1 Abl inh inactive, MBD2 DNA inh 15.2 and TDP2 inh inactive.
`COc1ccc(NC(=S)Nc2ncccc2C)c(OC)c1` gave UHRF1 binding 25, LEDGF integ inh inactive, Rin1 Abl inh inactive, MBD2 DNA inh inactive and TDP2 inh inactive.
For Oc1ccc(N2Cc3ccccc3C2)cc1 the results were Rin1 Abl inh inactive.
Cn1c(/C=C/c2ccc(Cl)cc2)c([N+](=O)[O-])c(=O)n(C)c1=O was read as UHRF1 binding 21, LEDGF integ inh inactive, Rin1 Abl inh inactive, MBD2 DNA inh inactive and TDP2 inh inactive.
Screening CCOc1c(C(N)=O)cc([N+](=O)[O-])cc1[N+](=O)[O-] returned UHRF1 binding inactive, LEDGF integ inh inactive, Rin1 Abl inh inactive, MBD2 DNA inh inactive and TDP2 inh inactive.
COc1ccc(CNCC#Cc2ccccc2)cc1 was read as UHRF1 binding inactive, LEDGF integ inh inactive, MBD2 DNA inh inactive and TDP2 inh inactive.
For COc1cc(NCCCCCCN)c2ncccc2c1OC the results were UHRF1 binding inactive, LEDGF integ inh 40, Rin1 Abl inh inactive, MBD2 DNA inh inactive and TDP2 inh 52.
Screening CCC1(CC)NC(=O)N(CC(=O)OCn2nnc3ccccc3c2=O)C1=O returned UHRF1 binding 21, LEDGF integ inh inactive, Rin1 Abl inh inactive, MBD2 DNA inh inactive and TDP2 inh inactive.
For COC(=O)[C@@]1(C(C)C)N=C(c2cc(OC)c(OC)c(OC)c2)[C@]2(O1)C(=O)N(Cc1cn(-c3ccccc3)nn1)c1cccc(Cl)c12 the results were UHRF1 binding inactive, LEDGF integ inh inactive, MBD2 DNA inh inactive and TDP2 inh inactive.
Screening CN1CCN(CC(=O)n2c3c(c4ccccc42)CCCC3)CC1 returned UHRF1 binding inactive, LEDGF integ inh inactive, Rin1 Abl inh inactive, MBD2 DNA inh inactive and TDP2 inh 29.
Screening CCOC(=O)CNC(=O)CSc1nc2ccccc2c(=O)n1-c1ccc(Cl)cc1 returned UHRF1 binding inactive, LEDGF integ inh inactive, MBD2 DNA inh inactive and TDP2 inh inactive.
For CCOC(=O)N1CCN(C(=O)C[C@H]2C[C@@]3(C(=O)OC)C(=C[C@H](COCc4ccccc4)O[C@@H]3C)N(Cc3ccco3)C2=O)CC1 the results were UHRF1 binding inactive, LEDGF integ inh inactive, MBD2 DNA inh inactive and TDP2 inh inactive.
O=C(COc1ccc([N+](=O)[O-])cc1)Nc1cc(S(=O)(=O)N2CCCCC2)ccc1N1CCCCC1 was read as UHRF1 binding 22.2, LEDGF integ inh inactive, Rin1 Abl inh inactive, MBD2 DNA inh inactive and TDP2 inh inactive.
`O=S(=O)(CC1NCCc2ccccc21)NCc1ccccc1` (configuration not stated) gave UHRF1 binding inactive, LEDGF integ inh inactive, MBD2 DNA inh inactive and TDP2 inh inactive.
`CCC1CCc2sc(C(=O)N(C)CC(=O)Nc3cccc(OC)c3)cc2C1` (configuration not stated) gave UHRF1 binding 66.2, LEDGF integ inh inactive, Rin1 Abl inh inactive, MBD2 DNA inh inactive and TDP2 inh inactive.
For COC(=O)C1=C(C)N(Cc2ccc(Br)cc2)C(=S)NC1c1ccc(OC)cc1 (configuration not stated) the results were UHRF1 binding inactive, LEDGF integ inh inactive, MBD2 DNA inh inactive and TDP2 inh inactive.
`O=C(Nc1cccc(OCC(=O)N2CCOCC2)c1)c1cccc([N+](=O)[O-])c1` gave UHRF1 binding 34, LEDGF integ inh inactive, Rin1 Abl inh inactive, MBD2 DNA inh inactive and TDP2 inh inactive.
For CN1CCN(c2nc(-c3ccc(C(C)(C)C)cc3)nc3ccccc23)CC1 the results were UHRF1 binding 22, LEDGF integ inh inactive, Rin1 Abl inh inactive, MBD2 DNA inh inactive and TDP2 inh inactive.
`CC1C(c2ccccc2)C(C#N)(C#N)C2(C#N)C(=O)NC1(N)C2C` (configuration not stated) gave UHRF1 binding 23, LEDGF integ inh inactive, Rin1 Abl inh inactive, MBD2 DNA inh inactive and TDP2 inh inactive.
For CCOC(=O)c1cc(-c2ccccc2)sc1NC(=O)CN1C(=O)NC(CC)(c2ccc(F)cc2)C1=O (configuration not stated) the results were UHRF1 binding 24, LEDGF integ inh inactive, Rin1 Abl inh inactive, MBD2 DNA inh inactive and TDP2 inh inactive.
For COc1ccc(CCN(C(=O)C(F)(F)F)C(C(=O)NC2CCCCC2)c2ccc(C)s2)cc1OC (configuration not stated) the results were UHRF1 binding 28.6, LEDGF integ inh inactive, Rin1 Abl inh inactive, MBD2 DNA inh inactive and TDP2 inh inactive.
C[C@@H]1CCCCO[C@@H](CN(C)C(=O)CCC(F)(F)F)[C@@H](C)CN([C@H](C)CO)C(=O)c2cc(NS(=O)(=O)c3cccs3)ccc2O1 was read as UHRF1 binding 22, LEDGF integ inh inactive, MBD2 DNA inh inactive and TDP2 inh inactive.
O=C(COc1cccc(NC(=O)c2ccccc2)c1)c1ccccc1 was read as UHRF1 binding 27, LEDGF integ inh inactive, Rin1 Abl inh inactive, MBD2 DNA inh inactive and TDP2 inh inactive.
`CC(C)C[C@@H](CNCC(=O)[C@H](Cc1ccccc1)NC(=O)c1[nH]cnc1C(=O)N[C@@H](C)CN)NC(=O)c1nc[nH]c1C(=O)N[C@@H](C)C(=O)O` gave UHRF1 binding 23, LEDGF integ inh inactive, Rin1 Abl inh inactive, MBD2 DNA inh inactive and TDP2 inh inactive.
For Cc1nn(C)c(C)c1C1C(C#N)=C(N)OC2=C1C(=O)CCC2 (configuration not stated) the results were UHRF1 binding 21, LEDGF integ inh inactive, Rin1 Abl inh inactive, MBD2 DNA inh inactive and TDP2 inh inactive.
C[C@@H]1CN([C@H](C)CO)S(=O)(=O)c2ccc(Br)cc2O[C@@H]1CN(C)Cc1ccc(C(=O)O)cc1 was read as UHRF1 binding inactive, LEDGF integ inh inactive, Rin1 Abl inh inactive, MBD2 DNA inh inactive and TDP2 inh inactive.
`Cc1ccc(CN2CCCCC(NC(=O)Nc3ccccc3F)C2=O)cc1` (configuration not stated) gave UHRF1 binding inactive, LEDGF integ inh inactive, MBD2 DNA inh inactive and TDP2 inh inactive.
For CCN(C(=O)COC(=O)c1cc([N+](=O)[O-])ccc1N1CCOCC1)C1CCCCC1 the results were UHRF1 binding 26, LEDGF integ inh inactive, Rin1 Abl inh inactive, MBD2 DNA inh inactive and TDP2 inh inactive.
Screening CCn1c(=O)c(C(=O)NNS(=O)(=O)c2ccc(Br)cc2)c(O)c2ccccc21 returned UHRF1 binding 35, LEDGF integ inh inactive, Rin1 Abl inh inactive, MBD2 DNA inh inactive and TDP2 inh inactive.
`Cc1nn(-c2ccccc2)c2sc(C(=O)N3CCN(S(=O)(=O)c4ccc(Br)s4)CC3)cc12` gave UHRF1 binding inactive, LEDGF integ inh inactive, MBD2 DNA inh inactive and TDP2 inh inactive.
For CC1CCN(S(=O)(=O)c2cccc(C(=O)NNC(=O)c3ccco3)c2)CC1 the results were UHRF1 binding 30, LEDGF integ inh inactive, Rin1 Abl inh inactive, MBD2 DNA inh inactive and TDP2 inh inactive.
